Measured values published in ChEMBL document CHEMBL4619810, “Fluorescent H2 Receptor Squaramide-Type Antagonists: Synthesis, Characterization, and Applications” (ACS Med Chem Lett, 2020).
The source made the active and inactive calls. The calls are words filed in the database; no cut-off is given here.

How the values were obtained:
[1] = target: T1, Histamine H2 receptor (Homo sapiens, UniProt P25021); assay: Binding affinity to H2R (unknown origin)
[2] = target: T1, Histamine H2 receptor; assay: Agonist activity at human H2R expressed in human HEK293T cells assessed as effect on beta-arrestin2 recruitment incubated for 60 mins by brightglo-reagent based assay; assay type: cell-based; settings: HEK-293T
[3] = target: T1, Histamine H2 receptor; assay: Displacement of [3H]UR-DE257 from Gsalphas-coupled human H2R expressed in baculovirus infected Sf9 cells incubated for 60 mins by scintillation counting method
[4] = target: T1, Histamine H2 receptor; assay: Binding affinity to human H2R expressed in human HEK293T cells incubated for 90 mins by flowcytometry; assay type: cell-based, HEK-293T
How it was run: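 Flow cytometric saturation binding of fluorescent ligands on suspended HEK293T-hH2R-qs5 cells, 90 min incubation; pKd reported as mean ± SEM from three independent experiments, each in duplicate.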

[5] = target: T1, Histamine H2 receptor; settings: Sf9
[6] = tested on: HEK-293T; assay: Cytotoxicity against human HEK293T cells assessed as reduction in cell viability at 500 nM incubated for 90 mins by flow cytometry analysis; assay type: cell-based; settings: 1.5 h, 0.5 µM
[7] = target: T1, Histamine H2 receptor; assay: Binding affinity to human H2R expressed in human HEK293T cells incubated for 60 mins by imaging flow cytometry analysis; assay type: cell-based, HEK-293T; settings: for Ka: HEK-293T
[8] = target: T1, Histamine H2 receptor; assay: Binding affinity to human H2R expressed in human HEK293T cells incubated for 60 mins by automated cell imaging analysis; assay type: cell-based, HEK-293T
[9] = tested on: HEK-293T; assay: Cytotoxicity against human HEK293T cells assessed as reduction in cell viability at 500 nM incubated for 60 mins by H33342 staining based imaging analysis; settings: 1 h, 0.5 µM
[10] = tested on: HEK-293T; assay: Cytotoxicity against human HEK293T cells assessed as reduction in cell viability at 1000 nM incubated for 60 mins by H33342 staining based imaging analysis; settings: 1 h, 1 µM
[11] = target: T1, Histamine H2 receptor; assay: Binding affinity to H2R in human HEK293T cell membrane assessed as drug localization at 100 nM incubated for 20 mins by confocal microscopy analysis; assay type: cell-based; settings: HEK-293T
How it was run: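 Live HEK293T-hH2R-qs5 cells exposed to fluorescent ligand at 100 nM, 20 min, room temperature; receptor binding at the cell membrane visualized by confocal laser scanning microscopy (63x/1.40 oil immersion objective).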

[12] = target: T1, Histamine H2 receptor; assay: Binding affinity to H2R in human HEK293T cell membrane assessed as drug localization at 100 nM in presence of famotidine incubated for 20 mins by confocal microscopy analysis; assay type: cell-based; settings: HEK-293T
How it was run: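 HEK293T-hH2R-qs5 cells incubated with fluorescent ligand (100 nM) for 20 min at rt in the presence of famotidine (300-fold excess) to define nonspecific binding; membrane localization imaged by confocal laser scanning microscopy, 63x/1.40 oil objective.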

[13] = target: T1, Histamine H2 receptor; assay: Binding affinity to H2R in human HEK293T cell membrane assessed as drug localization at 250 nM incubated for 60 mins followed by compound washoff by confocal microscopy analysis; assay type: cell-based; settings: HEK-293T
How it was run: (§1)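 Adherent HEK293T-hH2R-qs5 cells incubated with fluorescent ligand 60 min at rt, then washed; Hoechst 33342 nuclear counterstain; famotidine (300-fold excess) defines nonspecific binding; membrane localization imaged by automated cell imaging.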

[14] = target: Histamine H2 receptor (Rattus norvegicus, UniProt P25102); assay: Displacement of [125I]-aminopotentidine from rat H2R expressed in human COS7 cells incubated for 90 mins gamma counting method; assay type: cell-based, COS-7
Histamine H2 receptor (Rattus norvegicus, UniProt P25102), sequence (P25102 whole entry): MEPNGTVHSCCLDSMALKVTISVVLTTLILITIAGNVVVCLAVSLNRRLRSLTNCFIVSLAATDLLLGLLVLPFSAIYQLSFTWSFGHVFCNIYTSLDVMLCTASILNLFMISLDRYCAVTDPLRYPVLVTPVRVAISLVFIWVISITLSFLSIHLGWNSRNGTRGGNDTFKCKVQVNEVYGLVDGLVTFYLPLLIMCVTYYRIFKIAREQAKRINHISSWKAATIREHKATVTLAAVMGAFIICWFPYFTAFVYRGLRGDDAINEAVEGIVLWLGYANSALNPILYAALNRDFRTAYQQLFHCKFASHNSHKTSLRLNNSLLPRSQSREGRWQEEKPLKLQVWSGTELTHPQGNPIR

[15] = target: T1, Histamine H2 receptor; assay: Binding affinity to human H2R expressing Sf9 cells incubated for 60 mins by microbeta scintillation counter method
[16] = tested on: HEK-293T; assay: Cytotoxicity against human HEK293T cells assessed as reduction in cell viability at 3500 nM incubated for 90 mins by flow cytometry analysis; assay type: cell-based; settings: 1.5 h, 3.5 µM
[17] = target: T1, Histamine H2 receptor; assay: Binding affinity to H2R in human HEK293T cell membrane assessed as drug localization at 500 nM incubated for 60 mins followed by compound washoff by confocal microscopy analysis; assay type: cell-based; settings: HEK-293T; how it was run: as §1
[18] = tested on: HEK-293T; assay: Cytotoxicity against human HEK293T cells assessed as reduction in cell viability at 3000 nM incubated for 60 mins by H33342 staining based imaging analysis; settings: 1 h, 3 µM
[19] = target: T1, Histamine H2 receptor; assay: Binding affinity to H2R in human HEK293T cell membrane assessed as drug localization at 75 nM incubated for 60 mins followed by compound washoff by confocal microscopy analysis; assay type: cell-based; settings: HEK-293T; how it was run: as §1
[20] = tested on: HEK-293T; assay: Cytotoxicity against human HEK293T cells assessed as reduction in cell viability at 100 nM incubated for 90 mins by flow cytometry analysis; assay type: cell-based; settings: 1.5 h, 0.1 µM
[21] = tested on: HEK-293T; assay: Cytotoxicity against human HEK293T cells assessed as reduction in cell viability at 150 nM incubated for 60 mins by H33342 staining based imaging analysis; settings: 1 h, 0.15 µM
[22] = tested on: HEK-293T; assay: Cytotoxicity against human HEK293T cells assessed as reduction in cell viability at 3000 nM incubated for 90 mins by flow cytometry analysis; assay type: cell-based; settings: 1.5 h, 3 µM

T1 sequence (P25021 whole entry): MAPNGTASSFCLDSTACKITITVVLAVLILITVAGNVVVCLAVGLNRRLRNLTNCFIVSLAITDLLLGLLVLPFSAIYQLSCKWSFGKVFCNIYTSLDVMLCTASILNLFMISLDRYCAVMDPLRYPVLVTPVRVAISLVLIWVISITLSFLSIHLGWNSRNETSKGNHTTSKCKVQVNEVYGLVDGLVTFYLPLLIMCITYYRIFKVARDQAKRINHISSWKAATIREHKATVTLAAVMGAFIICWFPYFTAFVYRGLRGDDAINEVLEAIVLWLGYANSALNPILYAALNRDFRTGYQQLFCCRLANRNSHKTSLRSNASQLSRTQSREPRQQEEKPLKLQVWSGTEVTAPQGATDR

Row | Compound | Activity [2] | Ki [3] | Kd [4] | pKb [5] | Activity [6] | Kd [8] | further results
1 | CC1(C)C(/C=C/C=C/C=C2\N(CCCCCC(=O)NCCCCCNc3c(NCCCOc4cccc(CN5CCCCC5)c4)c(=O)c3=O)c3ccccc3C2(C)C)=[N+](CCCCS(=O)(=O)[O-])c2ccccc21 | – | – | – | – | – | – | pKb [1]: 6.89
2 | Cc1cc(/C=C/C=C/c2ccc(N(C)C)cc2)cc(C)[n+]1CCCCCCNc1c(NCCCOc2cccc(CN3CCCCC3)c2)c(=O)c1=O.O=C(O)C(F)(F)F.O=C([O-])C(F)(F)F | inactive | 19.5 nM | 14.5 nM | 7.21 | Non-Toxic | – | –
3 | Cc1cc(/C=C/C=C/c2ccc(N(C)C)cc2)cc(C)[n+]1CCCCNc1c(NCCCOc2cccc(CN3CCCCC3)c2)c(=O)c1=O.O=C(O)C(F)(F)F.O=C([O-])C(F)(F)F | – | 17.8 nM | 28.2 nM | – | Non-Toxic | 74.1 nM | Kd [7]: 87.1 nM; Activity [9]: Non-Toxic
4 | Cc1cc(/C=C/C=C/c2ccc(N(C)C)cc2)cc(C)[n+]1CCCCCCCNc1c(NCCCOc2cccc(CN3CCCCC3)c2)c(=O)c1=O.O=C(O)C(F)(F)F.O=C([O-])C(F)(F)F | inactive | 17.4 nM | 18.6 nM | 7.85 | Non-Toxic | 89.1 nM | Kd [7]: 64.6 nM; Ka [7]: 0.0043 min⁻¹ nM⁻¹; Activity [10]: Non-Toxic; Activity [11]: Active; Activity [12]: Active; Activity [13]: Active
5 | CC1(C)C(/C=C/C=C/C=C2\N(CCCCCC(=O)NCCCCNc3c(NCCCOc4cccc(CN5CCCCC5)c4)c(=O)c3=O)c3cc(S(=O)(=O)O)ccc3C2(C)C)=[N+](CCCCS(=O)(=O)[O-])c2ccccc21 | inactive | 2040 nM | – | – | – | – | –
6 | N#CN=C(NCCCCCCCCNc1ccc([N+](=O)[O-])c2n[o+][n-]c12)NCCCOc1cccc(CN2CCCCC2)c1 | – | – | – | – | – | – | Ki [14]: < 100 nM
7 | [3H]CC([3H])C(=O)NCCCCCCNc1c(NCCCOc2cccc(CN3CCCCC3)c2)c(=O)c1=O (centres undefined) | – | – | – | – | – | – | Kd [15]: 31 nM
8 | C[N+]1=C(/C=C/C=C/C=C2\N(CCCCCC(=O)NCCCCNc3c(NCCCOc4cccc(CN5CCCCC5)c4)c(=O)c3=O)c3ccccc3C2(C)C)C(C)(C)c2ccccc21.O=C(O)C(F)(F)F.O=C([O-])C(F)(F)F | – | 269 nM | 288 nM | – | – | 120 nM | Activity [16]: Non-Toxic; Activity [9]: Non-Toxic
9 | CNc1ccccc1C(=O)NCCN/C(=N\C#N)NCCCOc1cccc(CN2CCCCC2)c1 | – | – | – | – | – | – | Ki [14]: < 100 nM
10 | CC1(C)C(/C=C/C=C/C=C2\N(CCCCCC(=O)NCCCCCCNc3c(NCCCOc4cccc(CN5CCCCC5)c4)c(=O)c3=O)c3cc(S(=O)(=O)O)ccc3C2(C)C)=[N+](CCCCS(=O)(=O)[O-])c2ccccc21.O=C(O)C(F)(F)F.O=C(O)C(F)(F)F | – | 1320 nM | – | – | – | 447 nM | Activity [17]: Active; Activity [18]: Non-Toxic
11 | CC1(C)C(/C=C/C=C/C=C2\N(CCCCCC(=O)NCCCCCCNc3c(NCCCOc4cccc(CN5CCCCC5)c4)c(=O)c3=O)c3ccccc3C2(C)C)=[N+](CCCCS(=O)(=O)[O-])c2ccccc21.O=C(O)C(F)(F)F.O=C(O)C(F)(F)F | – | 77.6 nM | 47.9 nM | 6.49 | Non-Toxic | 16.2 nM | Activity [19]: Active; Ka [7]: 0.0009 to 0.002 min⁻¹ nM⁻¹; Activity [11]: Active; Activity [12]: Active; Activity [9]: Non-Toxic
12 | C[N+]1=C(/C=C/C=C/C=C2\N(CCCCCC(=O)NCCCCCCNc3c(NCCCOc4cccc(CN5CCCCC5)c4)c(=O)c3=O)c3ccccc3C2(C)C)C(C)(C)c2ccccc21.O=C(O)C(F)(F)F.O=C([O-])C(F)(F)F | inactive | 21.4 nM | 12.9 nM | 7.73 | – | 15.1 nM | Activity [19]: Active; Ka [7]: 0.0009 to 0.002 min⁻¹ nM⁻¹; Activity [20]: Non-Toxic; Activity [21]: Non-Toxic; Activity [11]: Active; Activity [12]: Active
13 | CC1(C)C(/C=C/C=C/C=C2\N(CCCCCC(=O)NCCCCNc3c(NCCCOc4cccc(CN5CCCCC5)c4)c(=O)c3=O)c3ccccc3C2(C)C)=[N+](CCCCS(=O)(=O)[O-])c2ccccc21.O=C(O)C(F)(F)F.O=C(O)C(F)(F)F | – | 324 nM | 562 nM | – | – | 170 nM | Activity [22]: Non-Toxic; Activity [18]: Non-Toxic
